Experimental findings from ChEMBL document CHEMBL1828601, “Small molecule peptidomimetic inhibitors of importin α/β mediated nuclear transport” (Bioorg Med Chem, 2010) are described below.

Experiment [1] concerns FGM. In words: Inhibition of importin alpha/beta-mediated nuclear transportation of Alexa555-BSA-NLS in human FGM cell nucleus at 500 uM after 30 mins by fluorescence microscopy. Type of experiment: cell-based.
Experiment [2] relates to FGM. In words: Inhibition of importin alpha/beta-mediated nuclear transportation of Alexa555-GST-M9 in human FGM cell nucleus at 500 uM after 30 mins by fluorescence microscopy. Type of experiment: cell-based. In outline:
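Transportin-dependent import measured the same way in permeabilized FGM cells, with 0.5 μM Alexa555-GST-M9 cargo in place of BSA-NLS. Conditions: 3 mg/ml HeLa cytosol, ATP-regenerating system, 0.2 mM GTP, 1% DMSO, 30 min at 30°C. Positive control was 1 mg/ml WGA. Nuclear cargo fluorescence quantified per nucleus by automated imaging.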

Active and inactive are the calls of the source. How the calls were made is not given here.

Consider `CC[C@H](C)[C@H](NC(=O)c1ccc(NC(=O)[C@@H](N)CC(N)=O)c(OCc2c[nH]cn2)c1)C(=O)O`, for which the inhibition result in the experiment with FGM [1] and in the experiment on FGM [2] was “inactive” throughout.
As for `C[C@H](N)C(=O)N1C[C@@H](C(=O)NCCc2c[nH]cn2)[C@H](C(=O)NCCc2c[nH]c3ccccc23)C1`, the inhibition result in the experiment with FGM [1] and in the experiment with FGM [2] was “inactive” each time.
For the compound `COc1ccc(C[C@H](N)C(=O)Nc2ccc(C(=O)N[C@@H](CCc3ccccc3)C(=O)O)cc2OCc2ccc(Cl)cc2)cc1`, the inhibition result in the experiment with FGM [1] and in the experiment with FGM [2] was “inactive” each time.
`NCCCCNC(=O)[C@@H]1CN(C(=O)[C@@H](N)Cc2ccc(Cl)cc2)C[C@H]1C(=O)NCCc1ccc2ccccc2c1`: the inhibition entry in the experiment with FGM [1] and in the experiment with FGM [2] was “inactive” throughout.
With `CC[C@H](C)[C@H](NC(=O)c1ccc(NC(=O)[C@@H](N)CCSC)c(OCc2c[nH]cn2)c1)C(=O)O`, the inhibition entry in the experiment with FGM [1] and in the experiment on FGM [2] was “inactive” each time.
For the compound `NCCCC[C@H](N)C(=O)Nc1ccc(C(=O)N[C@@H](CCc2ccccc2)C(=O)O)cc1OCc1ccc(Cl)cc1`, the inhibition entry in the experiment with FGM [1] and in the experiment on FGM [2] was “inactive” in each case.
For `CC(C)[C@H](N)C(=O)Nc1ccc(C(=O)N[C@@H](CCc2ccccc2)C(=O)O)cc1OCc1ccc(Cl)cc1`, the inhibition result in the experiment with FGM [1] and with FGM [2] was “inactive” in each case.
For `NC(=O)C[C@H](N)C(=O)N1C[C@@H](C(=O)NCCc2c[nH]cn2)[C@H](C(=O)NCCc2c[nH]c3ccccc23)C1`, the inhibition entry with FGM [1] and with FGM [2] was “inactive” throughout.
Consider `NCCCCNC(=O)[C@@H]1CN(C(=O)[C@@H](N)CCCCN)C[C@H]1C(=O)NCCc1ccc2ccccc2c1`, for which the inhibition result with FGM [1] and in the experiment with FGM [2] was “inactive” in each case.
With `N[C@@H](CCc1ccccc1)C(=O)N1C[C@@H](C(=O)NCCc2c[nH]cn2)[C@H](C(=O)NCCc2c[nH]c3ccccc23)C1`, the inhibition entry in the experiment on FGM [1] and in the experiment with FGM [2] was “Active” each time.
Regarding `N[C@@H](CC(=O)O)C(=O)N1C[C@@H](C(=O)NCCc2c[nH]cn2)[C@H](C(=O)NCCc2c[nH]c3ccccc23)C1`, the inhibition entry with FGM [1] and with FGM [2] was “inactive” in each case.
Consider `CC[C@H](C)[C@H](NC(=O)c1ccc(NC(=O)[C@@H](N)CC(C)C)c(OCc2c[nH]cn2)c1)C(=O)O`, for which the inhibition entry with FGM [1] and in the experiment on FGM [2] was “inactive” each time.
With `N[C@@H](Cc1ccc(Cl)cc1)C(=O)N1C[C@@H](C(=O)NCCc2c[nH]cn2)[C@H](C(=O)NCCc2c[nH]c3ccccc23)C1`, the inhibition entry in the experiment on FGM [1] and in the experiment on FGM [2] was “Active” throughout.
Consider `N[C@@H](Cc1ccc(Cl)cc1)C(=O)Nc1ccc(C(=O)N[C@@H](CCc2ccccc2)C(=O)O)cc1OCc1ccc(Cl)cc1`, for which the inhibition entry in the experiment with FGM [1] and in the experiment on FGM [2] was “inactive” in each case.
For `CC[C@H](C)[C@H](NC(=O)c1ccc(NC(=O)[C@@H](N)CCc2ccccc2)c(OCc2c[nH]cn2)c1)C(=O)O`, the inhibition entry in the experiment on FGM [1] and with FGM [2] was “Active” throughout.
With `CC[C@@H](C)[C@H](NC(=O)c1ccc(NC(=O)[C@@H](N)CC(=O)O)c(OCc2c[nH]cn2)c1)C(=O)O`, the inhibition entry in the experiment on FGM [1] and in the experiment on FGM [2] was “inactive” in each case.
For the compound `CC[C@H](C)[C@H](NC(=O)c1ccc(NC(=O)[C@@H](N)Cc2ccccc2)c(OCc2c[nH]cn2)c1)C(=O)O`, the inhibition result in the experiment with FGM [1] and in the experiment with FGM [2] was “inactive” each time.
`C[C@@H](O)[C@H](N)C(=O)N1C[C@@H](C(=O)NCCCCN)[C@H](C(=O)NCCc2ccc3ccccc3c2)C1`: the inhibition entry in the experiment on FGM [1] and with FGM [2] was “inactive” each time.
As for `NCCCCNC(=O)[C@@H]1CN(C(=O)[C@@H](N)Cc2cnc[nH]2)C[C@H]1C(=O)NCCc1ccc2ccccc2c1`, the inhibition result in the experiment with FGM [1] and in the experiment with FGM [2] was “inactive” each time.
`N[C@@H](Cc1ccc(Cl)cc1)C(=O)Nc1ccc(C(=O)N[C@@H](CCc2ccccc2)C(=O)O)cc1OCc1ccccc1`: the inhibition result in the experiment with FGM [1] was “inactive”.
Turning to `CC(C)COc1cc(C(=O)N[C@@H](Cc2ccc3ccccc3c2)C(=O)O)ccc1NC(=O)[C@@H](N)CC(=O)O`, in the experiment with FGM [1], the inhibition result is “inactive”.
On to `NC(=O)C[C@H](N)C(=O)N1C[C@@H](C(=O)NCCc2c[nH]c3ccccc23)[C@H](C(=O)NCCc2c[nH]c3ccccc23)C1`, for which the inhibition entry with FGM [1] is “inactive”.
On the same count and under the same terms, next, `N[C@@H](CC(=O)O)C(=O)N1C[C@@H](C(=O)NCCc2c[nH]c3ccccc23)[C@H](C(=O)NCCc2c[nH]c3ccccc23)C1`: “inactive”.
The same measure, in the same setting: next, `NCCCC[C@H](N)C(=O)Nc1ccc(C(=O)N[C@@H](CCc2ccccc2)C(=O)O)cc1OCc1ccccc1`: “Active”.
Same read-out and setting: in the case of `CC(C)COc1cc(C(=O)N[C@@H](Cc2ccc3ccccc3c2)C(=O)O)ccc1NC(=O)[C@@H](N)C(C)C` it was “inactive”.
With `CC(C)C[C@H](N)C(=O)Nc1ccc(C(=O)N[C@@H](CCc2ccccc2)C(=O)O)cc1OCc1ccccc1`, in the experiment with FGM [1], the inhibition entry was “Active”.
Same read-out and setting: next, `CC(C)COc1cc(C(=O)N[C@@H](Cc2ccc3ccccc3c2)C(=O)O)ccc1NC(=O)[C@@H](N)CC(C)C`: “inactive”; `CC(C)C[C@H](N)C(=O)N1C[C@@H](C(=O)NCCc2c[nH]c3ccccc23)[C@H](C(=O)NCCc2c[nH]c3ccccc23)C1`: “inactive”.
The same measure, in the same setting: next, `CC(C)COc1cc(C(=O)N[C@@H](Cc2ccc3ccccc3c2)C(=O)O)ccc1NC(=O)[C@@H](N)CCc1ccccc1`: “inactive”; `COc1ccc(C[C@H](N)C(=O)Nc2ccc(C(=O)N[C@@H](CCc3ccccc3)C(=O)O)cc2OCc2ccccc2)cc1`: “inactive”.
Still for that read-out and setting: next, `N[C@@H](Cc1ccccc1)C(=O)N1C[C@@H](C(=O)NCCc2c[nH]c3ccccc23)[C@H](C(=O)NCCc2c[nH]c3ccccc23)C1`: “inactive”; `N[C@@H](Cc1ccc2ccccc2c1)C(=O)N1C[C@@H](C(=O)NCCc2c[nH]c3ccccc23)[C@H](C(=O)NCCc2c[nH]c3ccccc23)C1`: “inactive”.
In the case of `N[C@@H](CC(=O)O)C(=O)Nc1ccc(C(=O)N[C@@H](CCc2ccccc2)C(=O)O)cc1OCc1ccccc1`, the inhibition entry in the experiment on FGM [1] was “inactive”.
On the same count and under the same terms, in the case of `CC(C)COc1cc(C(=O)N[C@@H](Cc2ccc3ccccc3c2)C(=O)O)ccc1NC(=O)[C@@H](N)Cc1c[nH]c2ccccc12` it was “inactive”; in that of `CC(C)COc1cc(C(=O)N[C@@H](Cc2ccc3ccccc3c2)C(=O)O)ccc1NC(=O)[C@@H](N)CCCCN`, “inactive”.
Consider `N[C@@H](Cc1c[nH]c2ccccc12)C(=O)N1C[C@@H](C(=O)NCCc2c[nH]c3ccccc23)[C@H](C(=O)NCCc2c[nH]c3ccccc23)C1`, for which the inhibition entry with FGM [1] was “inactive”.
The same measure, in the same setting: next, `NCCCC[C@H](N)C(=O)N1C[C@@H](C(=O)NCCc2c[nH]c3ccccc23)[C@H](C(=O)NCCc2c[nH]c3ccccc23)C1`: “Active”; `N[C@@H](Cc1ccc(Cl)cc1)C(=O)N1C[C@@H](C(=O)NCCc2c[nH]c3ccccc23)[C@H](C(=O)NCCc2c[nH]c3ccccc23)C1`: “inactive”.
Same read-out and setting: next, `N[C@@H](Cc1cnc[nH]1)C(=O)N1C[C@@H](C(=O)NCCc2c[nH]c3ccccc23)[C@H](C(=O)NCCc2c[nH]c3ccccc23)C1`: “inactive”.
For `CC[C@H](N)C(=O)Nc1ccc(C(=O)N[C@@H](Cc2ccc3ccccc3c2)C(=O)O)cc1OCC(C)C`, in the experiment with FGM [1], the inhibition entry was “inactive”.
Same read-out and setting: in the case of `N[C@@H](CCc1ccc(Cl)cc1)C(=O)N1C[C@@H](C(=O)NCCc2c[nH]c3ccccc23)[C@H](C(=O)NCCc2c[nH]c3ccccc23)C1` it was “inactive”; in that of `CC[C@H](C)[C@H](N)C(=O)N1C[C@@H](C(=O)NCCc2c[nH]c3ccccc23)[C@H](C(=O)NCCc2c[nH]c3ccccc23)C1`, “inactive”.
Still for that read-out and setting: next, `N[C@@H](Cc1ccc(O)cc1)C(=O)Nc1ccc(C(=O)N[C@@H](CCc2ccccc2)C(=O)O)cc1OCc1ccccc1`: “Active”; `CSCC[C@H](N)C(=O)Nc1ccc(C(=O)N[C@@H](CCc2ccccc2)C(=O)O)cc1OCc1ccccc1`: “Active”; `N[C@@H](CCc1ccccc1)C(=O)Nc1ccc(C(=O)N[C@@H](CCc2ccccc2)C(=O)O)cc1OCc1ccccc1`: “Active”.
Same read-out and setting: next, `COc1ccc(C[C@H](N)C(=O)N2C[C@@H](C(=O)NCCc3c[nH]c4ccccc34)[C@H](C(=O)NCCc3c[nH]c4ccccc34)C2)cc1`: “inactive”.
`CC(C)COc1cc(C(=O)N[C@@H](Cc2ccc3ccccc3c2)C(=O)O)ccc1NC(=O)CN`: the inhibition result with FGM [1] was “inactive”.
On the same count and under the same terms, in the case of `N[C@@H](CCc1ccccc1)C(=O)N1C[C@@H](C(=O)NCCc2c[nH]c3ccccc23)[C@H](C(=O)NCCc2c[nH]c3ccccc23)C1` it was “inactive”; in that of `COc1ccc(C[C@H](N)C(=O)Nc2ccc(C(=O)N[C@@H](Cc3ccc4ccccc4c3)C(=O)O)cc2OCC(C)C)cc1`, “Active”.
The same measure, in the same setting: next, `NC(=O)C[C@H](N)C(=O)Nc1ccc(C(=O)N[C@@H](CCc2ccccc2)C(=O)O)cc1OCc1ccccc1`: “inactive”.
The same measure, in the same setting: next, `N[C@@H](CO)C(=O)N1C[C@@H](C(=O)NCCc2c[nH]c3ccccc23)[C@H](C(=O)NCCc2c[nH]c3ccccc23)C1`: “inactive”; `CSCC[C@H](N)C(=O)Nc1ccc(C(=O)N[C@@H](Cc2ccc3ccccc3c2)C(=O)O)cc1OCC(C)C`: “inactive”.
For the compound `N[C@@H](Cc1ccc(O)cc1)C(=O)N1C[C@@H](C(=O)NCCc2c[nH]c3ccccc23)[C@H](C(=O)NCCc2c[nH]c3ccccc23)C1`, in the experiment with FGM [1], the inhibition result was “inactive”.
